TNAP inh hi DEA – blocks human TNAP under high phosphate acceptor concentration | P05186 | purified TNAP, CDP-star luminescence, 1 M DEA | inhibition, % at 20 µM | 200,000 tested, 0.03% active | AID 1135;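 active means over 50% inhibition of tissue-nonspecific alkaline phosphatase at 20 µM in the single-dose screen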;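 further: plate controls were DMSO wells for no effect and EDTA-quenched wells as full inhibition for full effect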
Target sequence (P05186 whole entry, looked up): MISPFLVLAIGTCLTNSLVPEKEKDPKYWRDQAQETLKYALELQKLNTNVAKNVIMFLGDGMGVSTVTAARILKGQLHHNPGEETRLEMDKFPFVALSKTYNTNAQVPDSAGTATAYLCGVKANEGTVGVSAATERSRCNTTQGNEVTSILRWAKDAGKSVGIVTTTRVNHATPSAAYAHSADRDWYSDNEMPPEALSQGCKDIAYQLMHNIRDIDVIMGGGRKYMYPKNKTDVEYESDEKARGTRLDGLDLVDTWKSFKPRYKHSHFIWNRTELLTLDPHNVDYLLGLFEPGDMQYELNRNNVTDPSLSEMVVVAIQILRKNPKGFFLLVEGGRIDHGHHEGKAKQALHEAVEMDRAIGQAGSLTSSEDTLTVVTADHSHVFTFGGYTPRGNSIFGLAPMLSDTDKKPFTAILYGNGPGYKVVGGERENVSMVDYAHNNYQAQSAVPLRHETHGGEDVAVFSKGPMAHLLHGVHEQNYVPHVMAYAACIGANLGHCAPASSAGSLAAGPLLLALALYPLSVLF
Yeast lifespan up – yeast lifespan extension | 130,000 tested, 0.68% active | inhibition of the nicotinamide effect, % at 10 µM | S. cerevisiae growth with nicotinamide, OD615; deaD strain in restrictive glucose medium;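 active means inhibition above a set limit, placed 3 SD over the median of all compounds, cut at about 26% in these data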;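 further: 0% = nicotinamide-treated wells and 100% = cells grown without nicotinamide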
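Material: Modified budding yeast, DeaD strain | Medium: Restrictive glucose medium | Probe or stimulus: 1.5 mM nicotinamide | Dosing: Single dose 10 µM compound, 0.25% DMSO | Times: 48 h at 30 °C | Technique: OD615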
TNAP act hi DEA – activators of human TNAP at high phosphate acceptor concentration; P05186; purified TNAP, CDP-star luminescence, 1 M DEA, 30 min; hits give high values; 0 = EDTA background, 1 = DMSO-only activity; activation factor at 20 µM; 200,000 tested, under 10 active;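 active means activation factor at least 2 at 20 µM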
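system = human TNAP | amount = enzyme diluted 1/800 final | reagent = 100 µM CDP-star substrate | signal = luminescent substrate turnover signal | dosing = one dose, 20 µM | benchmarks = EDTA negative control, DMSO positive control | measure = activation factor | timing = 30 min reaction, room temperature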
TNAP inh noacc – inhibitors of human TNAP without phosphate acceptor; P05186; purified TNAP, CDP-star luminescence, 30 min; inhibition, % at 20 µM; 200,000 tested, 0.26% active; AID 1012;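 active means tissue-nonspecific alkaline phosphatase inhibition above about 50% at 20 µM in the single-dose screen, limit read from the data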;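 further: 0% = DMSO negative control and 100% = EDTA positive control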
Yeast growth inh – reduces growth of yeast BB579 in restrictive medium; S. cerevisiae BB579 growth, OD615, 48 h; inhibition, % at 10 µM; 140,000 tested, 0.51% active;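 active means inhibition above a set limit, 3 SD over the mean compound inhibition, cut at about 44% in these data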
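Test system: Saccharomyces cerevisiae DeaD strain BB579, replicative lifespan model yeast | Buffer or medium: Restrictive CSMM-D medium | Doses: One dose, 10 µM compound with 0.25% DMSO | Incubation: 48 h exposure, 30 °C | Detection: Culture absorbance at 615 nm | Control set: Amphotericin B at 10 µg/mL as positive control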
RAM inhibit – blocks the yeast RAM network; S. cerevisiae dse1pr::URA3 reporter, 5-FOA growth OD615, 2 d; analog-sensitive cbk1-as2 kinase mutant strain; inhibition, % at 50 µM; 190,000 tested, 1.8% active;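 active means inhibition above a set limit, 3 SD over mean compound inhibition, cut at about 8.4% in these data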;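 further: 0% = DMSO-only wells with no growth and 100% = 10 µM 1-NA-PP1 full growth; inhibition rescues growth on 5-FOA so higher OD means more RAM inhibition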
* marks the source's active call; other numbers are inactive results. An excerpt weighted towards active compounds, which were near 2.8% of everything screened.

`CCOC(=O)c1sc(NC(=O)/C=C/c2cnn(C)c2C)c(C(=O)OC(C)C)c1C` gave TNAP inh hi DEA -7, Yeast lifespan up 4, TNAP act hi DEA 1.1, TNAP inh noacc -5, Yeast growth inh -37 and RAM inhibit 2.
O=C(CCC(=O)NC1CCCCC1)N/N=C/c1ccncc1 was read as TNAP inh hi DEA 2, TNAP act hi DEA 1, TNAP inh noacc -9 and RAM inhibit 2.
For COC(=O)CSc1nc(-c2ccccc2)cc(-c2ccco2)c1C#N the results were TNAP inh hi DEA 3, Yeast lifespan up -19, TNAP act hi DEA 1, TNAP inh noacc -15, Yeast growth inh -10 and RAM inhibit 9.7*.
`CC1C/C(=C\c2cccnc2)C(=O)/C(=C/c2cccnc2)C1` (stereo unspecified) gave TNAP inh hi DEA -1, Yeast lifespan up 70*, TNAP act hi DEA 1, TNAP inh noacc 3, Yeast growth inh -4 and RAM inhibit 2.
`CNC(=O)c1ccc(-c2sc3nc(N4CCOCC4)c4c(c3c2N)CC(C)(C)OC4)o1` gave TNAP inh hi DEA -11, Yeast lifespan up -3, TNAP act hi DEA 1.1, TNAP inh noacc -8, Yeast growth inh -8 and RAM inhibit 5.
O=C(Nc1ccccc1)C1=C[C@@H](c2ccc(Br)cc2)C[C@@H](OCc2ccc(CO)cc2)O1 was read as TNAP inh hi DEA 0, TNAP act hi DEA 1, TNAP inh noacc -2 and RAM inhibit 9.4*.
CC1CCN(S(=O)(=O)c2ccc(NC(=O)Cc3cccs3)cc2)CC1 was read as TNAP inh hi DEA -3, Yeast lifespan up -12, TNAP act hi DEA 1, TNAP inh noacc -4, Yeast growth inh -42 and RAM inhibit 9.1*.
Screening CS(=O)(=O)Oc1ccc(Br)cc1/C=C1/N=C(c2ccco2)OC1=O returned TNAP inh hi DEA -4, Yeast lifespan up 49*, TNAP act hi DEA 1, TNAP inh noacc -6, Yeast growth inh -15 and RAM inhibit 2.
COC(=O)c1sc2ccccc2c1-n1cccc1C(=O)C(=O)Nc1ccc(C)cc1 was read as TNAP inh hi DEA -4, Yeast lifespan up 38*, TNAP act hi DEA 1, TNAP inh noacc -5, Yeast growth inh -54 and RAM inhibit 6.
COc1ccc(CCN(Cc2nc(-c3ccccc3)no2)Cc2nc(-c3ccccc3)no2)cc1OC was read as TNAP inh hi DEA -7, Yeast lifespan up 8, TNAP act hi DEA 1.1, TNAP inh noacc 3, Yeast growth inh -45 and RAM inhibit 9.0*.
`CCOC(=O)c1ccc(-n2[nH]c(-c3ccccc3)cc2=O)cc1` gave TNAP inh hi DEA -4, Yeast lifespan up -18, TNAP act hi DEA 1, TNAP inh noacc -23, Yeast growth inh 97* and RAM inhibit 9.6*.
For Cc1cccc(OCc2nc3c4c(ncn3n2)-c2ccccc2CC42CCCC2)c1 the results were TNAP inh hi DEA -3, Yeast lifespan up 7, TNAP act hi DEA 1, TNAP inh noacc -8, Yeast growth inh -26 and RAM inhibit 9.2*.
`O=C(CN1C(=O)S/C(=C/C=C/c2ccccc2)C1=O)Nc1ccc(C(=O)O)cc1` gave TNAP inh hi DEA 0, TNAP act hi DEA 1, TNAP inh noacc 9 and RAM inhibit 1.
Screening CCN1CCN(Cc2c(C)[nH]c3ccc(OC)cc3c2=O)CC1 returned TNAP inh hi DEA 4, Yeast lifespan up 0, TNAP act hi DEA 1, TNAP inh noacc -3, Yeast growth inh 3 and RAM inhibit 1.
Screening CC(=O)c1ccc(NS(=O)(=O)c2ccc(C)cc2)cc1 returned TNAP inh hi DEA -8, Yeast lifespan up 5, TNAP act hi DEA 1.1, TNAP inh noacc -2, Yeast growth inh -38 and RAM inhibit 0.
`O=C(NCc1ccccc1)C1=C[C@H](C2CCCCC2)C[C@H](OCc2ccc(CO)cc2)O1` gave TNAP inh hi DEA -9, TNAP act hi DEA 1.1, TNAP inh noacc -6 and RAM inhibit 11*.
`COc1ccc(OCc2nc(C#N)c(N3CCN(c4ccc(OC)cc4)CC3)o2)cc1` gave TNAP inh hi DEA -1, Yeast lifespan up 3, TNAP act hi DEA 1, TNAP inh noacc -8, Yeast growth inh -37 and RAM inhibit 8.4*.
CCC(=O)N1c2ccc(C)cc2C2=NNC(=S)NC21O (stereo unspecified) was read as TNAP inh hi DEA -4, Yeast lifespan up 7, TNAP act hi DEA 1, TNAP inh noacc -6, Yeast growth inh -50 and RAM inhibit 4.
Screening CC(=O)N1CCN(CC(=O)Nc2ccc([N+](=O)[O-])cc2Br)CC1 returned TNAP inh hi DEA -6, TNAP act hi DEA 1.1, TNAP inh noacc -13 and RAM inhibit 1.
Screening COc1ccc(NC(=O)CCSc2ccc(C)cc2)cc1S(=O)(=O)Nc1ccccc1Cl returned TNAP inh hi DEA 0, Yeast lifespan up -3, TNAP act hi DEA 1, TNAP inh noacc -8, Yeast growth inh 12 and RAM inhibit 8.8*.
For COc1ccccc1NC(=O)C1=C(C)NC(SCC(=O)c2ccc(C)cc2)=C(C#N)C1c1ccco1 (stereo unspecified) the results were TNAP inh hi DEA -11, Yeast lifespan up -7, TNAP act hi DEA 1.1, TNAP inh noacc -20, Yeast growth inh -44 and RAM inhibit 8.8*.
`CCOC(=O)c1c(NC(=O)c2ccccc2C)sc2c1CC(C)(C)OC2` gave TNAP inh hi DEA -6, Yeast lifespan up -4, TNAP act hi DEA 1.1, TNAP inh noacc -7, Yeast growth inh -49 and RAM inhibit 8.8*.
For CSC1=NSC2=NC(=O)/C(=C/c3coc4ccccc4c3=O)C(=N)N12 the results were TNAP inh hi DEA 2, Yeast lifespan up 8, TNAP act hi DEA 1, TNAP inh noacc -1, Yeast growth inh 68* and RAM inhibit 3.
Screening COc1cccc(C(=O)NCc2ccc3c(c2)cc(C)n3C)c1 returned TNAP inh hi DEA -3, TNAP act hi DEA 1, TNAP inh noacc -27 and RAM inhibit 10*.
`Cc1ccc(C)c(N2CCN(C(=O)CCS(=O)(=O)c3cccc4nonc34)CC2)c1` gave TNAP inh hi DEA -4, Yeast lifespan up -14, TNAP act hi DEA 1, TNAP inh noacc -11, Yeast growth inh -31 and RAM inhibit 1.
For NC(N)=N/N=C/c1cccc([N+](=O)[O-])c1O the results were TNAP inh hi DEA 16, TNAP act hi DEA 0.8, TNAP inh noacc 1 and RAM inhibit -1.
`O=c1c2ccccc2nc(-c2ccc(Cl)c(Cl)c2)n1O` gave TNAP inh hi DEA -3, Yeast lifespan up 76*, TNAP act hi DEA 1, TNAP inh noacc -7, Yeast growth inh -17 and RAM inhibit 0.
Screening OCCN1CCN(c2ncnc3c2c(-c2ccccc2)cn3-c2ccc(F)cc2)CC1 returned TNAP inh hi DEA -3, TNAP act hi DEA 1, TNAP inh noacc -7 and RAM inhibit 2.

Source: PubChem
